Screening results (PubChem BioAssay)
M5 PAM: CHRM5 positive allosteric modulation; 0.3% of 360,000 active; P08912; CHO-K1 hM5, Fluo-8 calcium, ACh EC20 PAM; 0% = ACh EC20, 100% = ACh EC100; activation, % at 3 µM; AID 624038;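 active = activation above the run cutoff, the mean activation of all test compounds plus 3 SD, cut at about 18% in these data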
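Assay system – human M5 receptor in CHO-K1 cells · Read-out – % activation, ACh-normalized · Technique – Fluo-8 calcium fluorescence · Dosing – single-point, 3 µM nominal · Incubation – Fluo-8 loading 80 min at 37 °C plus 30 min room temperature · Repeats – singlicate, one well per test compound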
CHRM4 antagonist: CHRM4 antagonism in calcium assay; P08173; CHO-hM4 cells, ACh EC80, Fluo-8 calcium fluorescence; inhibition, % at 3 µM; 0.73% of 360,000 active;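 active = inhibition above its plate's cutoff, the mean inhibition of sample wells plus 3 SD, cut at about 27% in these data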
Target sequence (P08173 whole entry, looked up): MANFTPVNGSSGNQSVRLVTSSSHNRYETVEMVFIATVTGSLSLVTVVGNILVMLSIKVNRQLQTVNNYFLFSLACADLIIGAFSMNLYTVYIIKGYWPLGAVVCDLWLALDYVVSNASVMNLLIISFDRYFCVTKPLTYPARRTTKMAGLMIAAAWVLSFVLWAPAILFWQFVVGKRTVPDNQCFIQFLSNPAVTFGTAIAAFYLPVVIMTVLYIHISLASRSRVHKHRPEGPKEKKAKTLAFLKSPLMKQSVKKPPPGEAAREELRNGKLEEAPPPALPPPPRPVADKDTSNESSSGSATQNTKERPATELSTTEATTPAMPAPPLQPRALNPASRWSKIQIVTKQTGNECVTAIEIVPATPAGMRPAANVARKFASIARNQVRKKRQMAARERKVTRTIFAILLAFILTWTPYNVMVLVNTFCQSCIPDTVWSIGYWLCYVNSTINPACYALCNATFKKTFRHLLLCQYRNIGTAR
CHRM4 agonist: CHRM4 agonism in calcium assay; CHO-K1 hM4/Gqi5, Fluo-8 calcium fluorescence; vehicle 0%, full acetylcholine response 100%; AID 624127; P08173; activation, % at 3 µM; 0.14% of 360,000 active;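 active = activation above the run mean over all test wells plus 3 SD, cut at about 32% in these data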;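 also: peak over basal fluorescence ratio per well then scaled between controls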
CHRM5 antagonist: blocks acetylcholine activation of human M5 receptor; P08912; CHO-hM5 cells, Fluo-8 calcium fluorescence, ACh EC80; inhibition, % at 3 µM; 0.59% of 360,000 active;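 active = inhibition above a per-plate cutoff, the mean of that plate's test compounds plus 3 SD, cut at about 27% in these data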
CHRM4 PAM: positive allosteric modulators of human muscarinic M4 receptor | 0.4% of 360,000 active | activation, % at 3 µM | AID 624126 | CHO-K1 hM4/Gqi5, Fluo-8 calcium fluorescence, ACh EC20; 0% = ACh EC20, 100% = maximal ACh | P08173;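 active = activation above its plate's cutoff, the mean activation of sample wells plus 3 SD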
M5 ag: CHRM5 agonism in calcium assay; activation, % at 3 µM; CHO-K1 hM5 cells, Fluo-8 calcium fluorescence; 0% DMSO wells, 100% maximal acetylcholine response; 0.19% of 360,000 active; P08912;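 active = activation above the run's mean over test compounds plus 3 SD, cut at about 23% in these data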;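 also: signal is peak over basal fluorescence ratio across the kinetic read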
Large screens that a line does not name were inactive; ! = not active in a repeat. In the library only some 1.8% were active in any assay of this set; here they are far more common.

O=C1CN=C(c2ccccc2)c2cc([N+](=O)[O-])ccc2N1	none
CCOC(=O)C1SC2(C(F)(F)F)CC1(O)c1c(C)cc(C)nc1O2 (centres undefined)	CHRM4 PAM 45
CC(C)C(=O)c1cn(Cc2ccc(C#N)cc2)c2ccccc12	none
CN(C)[C@@H]1C(=O)C(C(N)=O)=C(O)[C@@]2(O)C(=O)C3=C(O)c4c(O)cccc4[C@@](C)(O)C3[C@H](O)C12 (some centres undefined)	CHRM4 antagonist 49!
CC(C)(C)P(=O)(c1ccncc1)N1CCCC1 (centres undefined)	none
CCCNC(=O)N1CCC2(CC1)OCCO2	none
O=c1[nH]c(O)c(C=Nc2ccc(Cl)c(C(F)(F)F)c2)c(=O)[nH]1	CHRM4 antagonist 34, CHRM5 antagonist 38
C/C(Cl)=C/CC1(CN2CCCC2=O)C(=O)NC(=O)NC1=O	none
COc1ccc(-n2nnnc2C(c2ccccc2)N2CCC(n3c(=O)[nH]c4ccccc43)CC2)cc1 (centres undefined)	none
CN1C2CCC1CC(OC(=O)c1ccc(Cl)cc1)C2 (centres undefined)	CHRM5 antagonist 32
O=c1[nH]c2ccccc2n1C1CCN(C(c2cccs2)c2nnnn2-c2ccc3c(c2)OCCO3)CC1 (centres undefined)	none
CN1C2CCC1CC(OC(=O)c1ccc(Cl)cc1)(C(=O)O)C2 (centres undefined)	CHRM4 PAM 29
CCCCCN1C(=O)c2cc(OC)ccc2[C@@]2(C(=O)OCC)Cc3cc(Cl)ccc3[C@@H]12	none
COc1ccc(-n2nnnc2C(c2cccs2)N2CCC(n3c(=O)[nH]c4ccccc43)CC2)cc1 (centres undefined)	CHRM4 antagonist 36
COc1ccc(-n2nnnc2C(c2cccc(OC)c2OC)N2CCC(n3c(=O)[nH]c4ccccc43)CC2)cc1 (centres undefined)	none
O=C(CCC(=O)N1C[C@H]2C[C@@H](C1)c1cccc(=O)n1C2)NCc1ccccc1	none
CCOP(=O)(Nc1ccc2c(c1)C(=NNC(N)=S)c1ccccc1-2)OCC	none
CC(C)C(=O)Nc1ccc(N2CCN(C)CC2)c(F)c1	none
CC(Cc1ccccc1Sc1ccccc1O)N(C)C (centres undefined)	CHRM4 antagonist 82, CHRM5 antagonist 99
CCC(C(=O)N1C[C@H]2C[C@@H](C1)c1cccc(=O)n1C2)c1ccccc1 (some centres undefined)	none
Cn1cc(C(=O)c2ccccc2)c2ccccc21	M5 ag 31
O=C(c1ccc(Cl)cc1)C1CCCN(Cc2ccc3c(c2)OCCO3)C1 (centres undefined)	none
CC(=O)c1ccc(NC2=NCCCS2)cc1	CHRM5 antagonist 31
Cc1cc(Cl)ccc1C(=O)C1CCCN(C2CCSCC2)C1 (centres undefined)	CHRM4 antagonist 33
C[N+](C)(C)CC#CCN1CCCC1=O	CHRM4 antagonist 95, CHRM4 agonist 107, CHRM5 antagonist 98, M5 ag 99
COC(=O)N(C)c1ccc(C(O)(C(=O)OC)C(F)(F)F)cc1 (centres undefined)	none
CCC(CO)(C(=O)OC1C[N+]2(C)CCC1CC2)c1ccccc1 (centres undefined)	CHRM4 antagonist 99, CHRM5 antagonist 99
C#CCN(C)[C@H](C)Cc1ccccc1	none
O=C(c1ccc(C(F)(F)F)cc1)C1CCCN(C2CCSCC2)C1 (centres undefined)	none
N[C@@H](Cc1ccccc1)C(=O)N1C[C@H]2C[C@@H](C1)c1cccc(=O)n1C2	CHRM4 antagonist 92
O=C(c1ccc(Cl)cc1)C1CCCN(Cc2ccc3ncccc3c2)C1 (centres undefined)	CHRM4 antagonist 28
C[C@]12CCC3[C@@H](CCC4=CC(=O)CC[C@@]43CO)C1CCC2=O (some centres undefined)	none
O=C1CN=C(c2cc([N+](=O)[O-])ccc2Cl)c2cc([N+](=O)[O-])ccc2N1	CHRM4 PAM 14
O=C(c1ccc(Cl)cc1)C1CCCN(Cc2cccc3cnccc23)C1 (centres undefined)	CHRM4 antagonist 48, CHRM5 antagonist 48
C[N+](C)(C)Cc1ccccc1	CHRM5 antagonist 65, M5 ag 89
O=C(c1cccc(Cl)c1)C1CCCN(Cc2cccc3cnccc23)C1 (centres undefined)	none
CC(=O)c1cn(Cc2ccc(C#N)cc2)c2ccccc12	CHRM5 antagonist 42
O=C(C[N+]12CCC(CC1)C(OC(=O)c1ccccc1)C2)c1ccc([N+](=O)[O-])cc1 (centres undefined)	none
O=c1[nH]c2ccccc2n1C1CCN(C(c2ccccc2)c2nnnn2-c2ccc3c(c2)OCCO3)CC1 (centres undefined)	CHRM4 antagonist 34
CCOc1ccc(C(=O)OC2CC3CCC(C2)N3C)cc1 (centres undefined)	none
COc1cccc(C(c2nnnn2-c2ccc3c(c2)OCCO3)N2CCC(n3c(=O)[nH]c4ccccc43)CC2)c1OC (centres undefined)	M5 ag 30
CN1CCN(CCC(C#N)(c2ccccc2)c2ccccc2)CC1	CHRM4 antagonist 40, CHRM5 antagonist 50
CN(C)P(=NC(=S)c1cccn1C)(N(C)C)N(C)C	CHRM5 antagonist 27
O=C(c1ccc(N2CCCCCC2)c([N+](=O)[O-])c1)N1CCC2(CC1)OCCO2	none
Cc1ccc(CN2CCN(Cc3ccccc3F)CC2)cc1	M5 PAM 26
CO[C@@H]1C=CC23c4cc5c(cc4CO[C@]2(O)CN(C)[C@H]3C1)OCO5 (some centres undefined)	none
O=C(CCC(=O)N1C[C@H]2C[C@@H](C1)c1cccc(=O)n1C2)NCc1cccc(C(F)(F)F)c1	CHRM4 antagonist 99
CN(Cc1cccc(-c2ccncc2)c1)C(=O)Oc1ccc([N+](=O)[O-])cc1	none
CC(=O)OC1C(O)C2=C3C4(C)C1C(C)(C)C(=O)CC4C3(O)C(OC(C)=O)C1(CC1C)C2=O (centres undefined)	none
